Calls of active or inactive are those of the source. No cut-off for these calls is given here.
Experiments:
[1] = AUC in ZDF rat at 10 mg/kg, po; assay type: ADME, organism-based; parameters: dose 10 mg/kg, route oral; settings: plasma
Method in brief: (§1)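 Male ZDF rats; satellite animals outside the efficacy groups were given oral doses of 3, 10 or 100 mg/kg. Plasma Cmax and AUC were calculated from these animals.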

[2] = tested on: Rattus norvegicus; test: Antihypertensive activity in SHR rat assessed as decrease in arterial blood pressure at 10 mg/kg, po QD for 7 days; assay type: functional, Artery
[3] = tested on: Rattus norvegicus; test: Antidiabetic activity in ZDF rat assessed as triglyceride level at 10 mg/kg, po QD for 40 days (reference value: 618+/-52 mg/dL); assay type: functional
[4] = Cmax in SHR rat at 3 mg/kg, po; assay type: ADME, organism-based; parameters: dose 3 mg/kg, route oral; settings: in vivo
Method in brief: (§2)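 SHR received a single oral dose of 1, 3 or 10 mg/kg. Systemic exposure was determined as plasma Cmax and AUC.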

[5] = tested on: Rattus norvegicus; test: Antidiabetic activity in ZDF rat assessed as body weight gain at 100 mg/kg, po QD for 40 days relative to pioglitazone; assay type: functional
Method in brief: (§3)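 Male ZDF rats, starting at about 6 weeks old, were dosed orally once daily for 40 days in 1.5% CMC/0.2% Tween 20 suspension, n = 8/group. Body weight was followed over the study. Gain was calculated per animal from day 0 to day 40 and compared with vehicle and pioglitazone (3 mg/kg) groups. Data are mean ± SEM.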

[6] = Cmax in SHR rat at 1 mg/kg, po; assay type: ADME, organism-based; parameters: dose 1 mg/kg, route oral; settings: in vivo; method in brief: as §2
[7] = tested on: Rattus norvegicus; test: Antidiabetic activity in ZDF rat assessed as body weight gain at 10 mg/kg, po QD for 40 days (reference value: 133+/-9 g); assay type: functional; method in brief: as §3
[8] = target: T1, Type-1 angiotensin II receptor (Homo sapiens, UniProt P30556); test: Binding affinity to human Angiotensin receptor 1
T1 sequence (P30556 whole entry): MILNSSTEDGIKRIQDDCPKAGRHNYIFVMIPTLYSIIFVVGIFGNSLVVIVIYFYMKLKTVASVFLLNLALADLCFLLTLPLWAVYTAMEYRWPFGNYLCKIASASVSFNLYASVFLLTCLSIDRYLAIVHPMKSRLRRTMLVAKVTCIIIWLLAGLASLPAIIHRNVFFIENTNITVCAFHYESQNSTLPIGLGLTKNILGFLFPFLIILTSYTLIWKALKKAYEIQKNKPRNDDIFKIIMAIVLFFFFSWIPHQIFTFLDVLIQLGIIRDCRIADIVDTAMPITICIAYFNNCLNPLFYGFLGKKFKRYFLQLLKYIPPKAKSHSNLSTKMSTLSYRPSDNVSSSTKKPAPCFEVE
Method in brief: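 Competition radioligand binding on human recombinant AT1 receptors, displacing [¹²⁵I]Tyr⁴-Sar¹,Ile⁸-angiotensin II.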

[9] = tested on: Rattus norvegicus; test: Antidiabetic activity in ZDF rat assessed as adiponectin level at 30 mg/kg, po QD for 40 days (reference value: 11.9+/-1.5 ug/ml); assay type: functional
[10] = tested on: Rattus norvegicus; test: Antidiabetic activity in ZDF rat assessed as triglyceride level at 1 mg/kg, po QD for 40 days (reference value: 618+/-52 mg/dL); assay type: functional
[11] = tested on: Rattus norvegicus; test: Antidiabetic activity in ZDF rat assessed as body weight gain at 3 mg/kg, po QD for 40 days (reference value: 133+/-9 g); assay type: functional; method in brief: as §3
[12] = Clearance in rat at 1 mg/kg, iv; assay type: ADME, organism-based; parameters: dose 1 mg/kg, route intravenous; settings: in vivo
[13] = tested on: Rattus norvegicus; test: Antidiabetic activity in ZDF rat assessed as adiponectin level at 100 mg/kg, po QD for 40 days (reference value: 11.9+/-1.5 ug/ml); assay type: functional
[14] = AUC in SHR rat at 1 mg/kg, po; assay type: ADME, organism-based; parameters: dose 1 mg/kg, route oral; settings: plasma; method in brief: as §2
[15] = tested on: Rattus norvegicus; test: Antidiabetic activity in ZDF rat assessed as triglyceride level at 0.1 mg/kg, po QD for 40 days (reference value: 618+/-52 mg/dL); assay type: functional
[16] = Oral bioavailability in rat at 5 mg/kg; assay type: ADME, organism-based; settings: in vivo
[17] = Cmax in ZDF rat at 100 mg/kg, po; assay type: ADME, organism-based; parameters: dose 100 mg/kg, route oral; settings: in vivo; method in brief: as §1
[18] = Volume of distribution at steady state in rat at 1 mg/kg, iv; assay type: ADME, organism-based; parameters: dose 1 mg/kg, route intravenous; settings: in vivo, read-out: Vdss
[19] = Cmax in ZDF rat at 10 mg/kg, po; assay type: ADME, organism-based; parameters: dose 10 mg/kg, route oral; settings: in vivo; method in brief: as §1
[20] = tested on: Rattus norvegicus; test: Antidiabetic activity in ZDF rat assessed as blood glucose level at 3 mg/kg, po QD for 40 days (reference value: 771+/-60 mg/dL); assay type: functional
[21] = tested on: Rattus norvegicus; test: Antidiabetic activity in ZDF rat assessed as triglyceride level at 100 mg/kg, po QD for 40 days (reference value: 618+/-52 mg/dL); assay type: functional
[22] = tested on: Rattus norvegicus; test: Antihypertensive activity in SHR rat assessed as decrease in arterial blood pressure at 10 mg/kg, po administered as single dose; assay type: functional, Artery
Method in brief: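 SHR carried aortic radiotelemetry transmitters implanted under Telazol anesthesia and recovered for at least 1 week. Rats were randomized by 2 h baseline mean BP. Each received vehicle by oral gavage on Day 0 and a single drug dose (0.3–10 mg/kg) on Day 1, with BP followed 20 h each day. The change was taken as Day 1 minus Day 0, n = 8/group.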

[23] = species on record: Rattus norvegicus; test: Steady state free plasma concentration in SHR rat; assay type: ADME, organism-based; settings: in vivo, in the assay text read “ZDF rat” for “SHR rat”
[24] = AUC in SHR rat at 3 mg/kg, po; assay type: ADME, organism-based; parameters: dose 3 mg/kg, route oral; settings: plasma; method in brief: as §2
[25] = tested on: Rattus norvegicus; test: Antidiabetic activity in ZDF rat assessed as blood glucose level at 30 mg/kg, po QD for 40 days (reference value: 771+/-60 mg/dL); assay type: functional
[26] = tested on: Rattus norvegicus; test: Antidiabetic activity in ZDF rat assessed as body weight gain at 100 mg/kg, po QD for 40 days (reference value: 133+/-9 g); assay type: functional; method in brief: as §3
[27] = target: T2, Peroxisome proliferator-activated receptor alpha (Homo sapiens) (UniProt Q07869); test: Transactivation of human PPARalpha
T2 sequence (whole entry): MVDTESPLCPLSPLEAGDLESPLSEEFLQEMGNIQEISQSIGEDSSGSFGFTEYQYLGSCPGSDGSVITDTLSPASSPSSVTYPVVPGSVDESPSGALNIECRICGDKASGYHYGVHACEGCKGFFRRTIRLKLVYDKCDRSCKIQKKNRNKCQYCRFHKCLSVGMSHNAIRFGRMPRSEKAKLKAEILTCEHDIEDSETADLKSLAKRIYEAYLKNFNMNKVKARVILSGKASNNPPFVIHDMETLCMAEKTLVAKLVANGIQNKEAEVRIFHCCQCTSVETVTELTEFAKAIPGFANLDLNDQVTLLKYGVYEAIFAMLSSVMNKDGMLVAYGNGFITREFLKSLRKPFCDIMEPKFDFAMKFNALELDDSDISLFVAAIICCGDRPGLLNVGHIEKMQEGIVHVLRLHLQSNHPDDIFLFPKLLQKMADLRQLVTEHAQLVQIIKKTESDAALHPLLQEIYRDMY

AUC [1]: 28000 ng·h/mL | Cmax [4]: 283 ng/mL | Cmax [6]: 74 ng/mL | Ki [8]: 0.69 nM | clearance [12]: 14 mL/min/kg | AUC [14]: 320 ng·h/mL | bioavailability [16]: 80% | Cmax [17]: 177000 ng/mL | Vd [18]: 2.9 L/kg | Cmax [19]: 2730 ng/mL | Cp(f)ss [23]: 2.6 nM | AUC [24]: 1280 ng·h/mL | Activity [27]: inactive
SMILES: CCc1nc2c(C)cc(CC(C)C)nc2n1[C@H]1CCc2cc(-c3ccccc3-c3nnn[nH]3)ccc21
Activity [2]: >60 mmHg | Activity [3]: 393 mg/dL | Activity [5]: 51% | Activity [7]: 200 g | Activity [9]: 24.3 µg/mL | Activity [10]: 725 mg/dL | Activity [11]: 159 g | Activity [13]: 27.5 µg/mL | Activity [15]: 559 mg/dL | Activity [20]: 520 mg/dL | Activity [21]: 151 mg/dL | Activity [22]: 36 mmHg | Activity [25]: 140 mg/dL | Activity [26]: 202 g
